Measured values: ChEMBL document CHEMBL1641473, “Synthesis, structure, theoretical and experimental in vitro antioxidant/pharmacological properties of α-aryl, N-alkyl nitrones, as potential agents for the treatment of cerebral ischemia” (2011)

Assays:
Assay type in all cases: functional
[1] = test system: SH-SY5Y; assay: Neuroprotective activity against rotenone/oligomycin-A-induced death in human SH-SY5Y cells assessed as protective effect at 1 mM after 2 hrs by MTT assay
Outline: (§1)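 Human SH-SY5Y neuroblastoma cells, low passage (<13), grown in 1:1 Ham's F-12/EMEM with 10% heat-inactivated FBS. Seeded at 1×10⁵ cells/well and treated before confluence in EMEM with 1% FBS. Insult was 30 µM rotenone plus 10 µM oligomycin-A for 24 h. Viability read by MTT (2 h, 37 °C, dark), then lysis and absorbance at 540 nm.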

[2] = test system: SH-SY5Y; assay: Neuroprotective activity against rotenone/oligomycin-A-induced death in human SH-SY5Y cells assessed as increase of cell viability at 1 mM after 2 hrs by MTT assay; outline: as §1
[3] = test system: SH-SY5Y; assay: Neuroprotective activity against rotenone/oligomycin-A-induced death in human SH-SY5Y cells assessed as protective effect at 1 uM after 2 hrs by MTT assay; outline: as §1
[4] = Antioxidant activity assessed as trolox equivalents of peroxyl radical scavenging activity by ORAC assay
Outline: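 Fluorescein (70 nM) with 2,2'-azobis(2-methylpropionamidine) dihydrochloride (12 mM) and antioxidant in 75 mM phosphate buffer pH 7.4 at 37 °C. Fluorescence recorded every minute for 98 min. Net AUC taken against the blank and plotted against concentration; slope divided by the slope of the Trolox curve from the same assay. Duplicate wells, at least three independent assays.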

[5] = test system: Radical scavenging activity; assay: Antioxidant activity of the compound assessed as DPPH radical scavenging activity at 0.5 mM after 2 hrs
Outline: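 DPPH radical mixed with nitrone and held 2 h at room temperature in the dark. DPPH absorbance read at 517 nm. RSA% = 100 × (A0 − Ai)/A0, with A0 and Ai the absorbance without and with nitrone. Quadruplicate wells, at least three independent runs; mean ± SEM.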

[6] = test system: Mus musculus; assay: Neuroprotective activity in NMRI mouse assessed as protection against t-BHP-induced lethality at 150 mg/kg, ip after 30 mins relative to control; conditions: route intraperitoneal
[7] = test system: SH-SY5Y; assay: Neuroprotective activity against rotenone/oligomycin-A-induced death in human SH-SY5Y cells assessed as increase of cell viability at 1 uM after 2 hrs by MTT assay; outline: as §1
[8] = Antioxidant activity assessed as hydroxyl radical scavenging activity at 50 uM after 2 hrs by benzoic acid method
Outline: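 Hydroxyl radical from a Fenton reaction (Fe2+ plus H2O2 10 mmol) hydroxylates benzoate to fluorescent hydroxybenzoates. Incubation 2 h at 37 °C with or without nitrone; fluorescence read at excitation 305 nm, emission 407 nm. RSA% relative to no-nitrone control. Quadruplicate wells, at least three independent runs; mean ± SEM.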

[9] = test system: SH-SY5Y; assay: Neuroprotective activity against rotenone/oligomycin-A-induced death in human SH-SY5Y cells assessed as protective effect at 10 nM after 2 hrs by MTT assay; outline: as §1
[10] = test system: SH-SY5Y; assay: Neuroprotective activity against rotenone/oligomycin-A-induced death in human SH-SY5Y cells assessed as increase of cell viability at 10 nM after 2 hrs by MTT assay; outline: as §1
[11] = test system: Radical scavenging activity; assay: Antioxidant activity of the compound assessed as DPPH radical scavenging activity at 15 mM after 2 hrs
Outline: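 DPPH radical added to test compound; mixture kept 2 h at room temperature in the dark, then absorbance read at 517 nm. RSA% = 100×(A0−Ai)/A0, where A0 and Ai are DPPH absorbance without and with compound. Quadruplicate wells, at least three independent runs; mean ± SEM.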

Structure (SMILES)	Activity [1] [%]	Activity [2] [%]	Activity [3] [%]	Activity (Trolox equivalents) [4]	Activity [5] [%]	Activity [6] [%]	Activity [7] [%]	Activity [8] [%]	Activity [9] [%]	Activity [10] [%]	Activity [11] [%]
CC(=O)N[C@@H](CS)C(=O)O [ACETYLCYSTEINE]	25	63.1	–	–	–	–	–	–	–	–	–
COc1ccc2c(c1)cc(/C=[N+](\[O-])C(C)(C)C)n2C	–	–	4.4	7.98	4.8	50	62.8	–	–	–	–
CC(C)(C)/[N+]([O-])=C/c1ccccc1	–	–	18.6	0	1.4	73	69.6	94.9	–	–	–
CC(C)(C)/[N+]([O-])=C/c1cccnc1Cl	–	–	0	0.01	1.6	74	61.4	94.9	–	–	–
COc1cc(/C=[N+](\[O-])Cc2ccccc2)c(Br)cc1O	–	–	13.4	6.4	40.7	–	62.8	95.7	–	–	–
C/[N+]([O-])=C/c1ccccc1	–	–	18.7	0	0.8	–	64.7	95.3	–	–	–
COc1cc(Br)c(/C=[N+](\[O-])C(C)(C)C)cc1OC	–	–	0	0.03	0.8	70	63.1	96.3	–	–	–
COc1cc(Br)c(/C=[N+](\[O-])C(C)(C)C)cc1O	–	–	11	5.58	31.1	87	65	96.3	–	–	–
COc1ccc2[nH]cc(CCNC(C)=O)c2c1 [MELATONIN]	–	–	–	–	–	–	–	–	17	59	–
Cc1c(C)c2c(c(C)c1O)CCC(C)(C(=O)O)O2 (stereo not drawn)	–	–	–	1	–	–	–	94.3	–	–	–
O=c1c(O)c(-c2ccc(O)c(O)c2)oc2cc(O)cc(O)c12	–	–	–	10.5	–	–	–	96.6	–	–	94.2
COc1cc(/C=[N+](\[O-])Cc2ccccc2)ccc1O	–	–	16.9	2.93	88.2	–	63.9	96.9	–	–	–
CC(C)(C)/[N+]([O-])=C/c1cccnc1Br	–	–	24	0.01	3.9	76	60.1	95.1	–	–	–
COc1cc(/C=C/C(=O)CC(=O)/C=C/c2ccc(O)c(OC)c2)ccc1O [CURCUMIN]	–	–	–	–	–	106	–	96.8	–	–	35
COc1cc(Br)c(/C=[N+](\[O-])Cc2ccccc2)cc1OC	–	–	3	0.03	0.2	116	65.3	95.1	–	–	–
COc1cc(/C=[N+](/C)[O-])ccc1O	–	–	–	3.35	87.6	–	–	96.5	–	–	–
CC(C)(C)/[N+]([O-])=C/c1c[nH]c2ccccc12	–	–	8	3.69	1.2	60	64.1	–	–	–	–
COc1cc(Br)c(/C=[N+](\[O-])Cc2ccccc2)cc1O	–	–	8.7	7.36	25.9	111	64.2	94.6	–	–	–
[O-]/[N+](=C\c1ccccc1)Cc1ccccc1	–	–	18.4	0.01	0.6	111	70.8	95.7	–	–	–
